The values below come from paper PMC4203403 (Journal of Medicinal Chemistry, 2014).

The structures appear in SMILES notation. Like-named read-outs stand apart in the source and are kept apart here.

For test [1], the target named is T1, CB1 receptor (Homo sapiens, UniProt P21554). The experiment in a line: ERK1/2 phosphorylation immunoblotting in HEK293 cells expressing CB1. To be noted: for pertussis toxin (PTX) sensitivity of induced ERK1/2 phosphorylation: PTX pretreatment; for pertussis toxin (PTX) sensitivity of induced ERK1/2 phosphorylation / effect of β-arrestin 1 knockdown on induced ERK1/2 phosphorylation: result in words; for effect of β-arrestin 1 knockdown on induced ERK1/2 phosphorylation: siRNA targeting β-arrestin 1; for modulator concentration at which ERK1/2 phosphorylation reached a plateau: in the presence of 0.2 μM CP55,940, 5 min. It counts as cell-based. (In general: A western blot detects proteins with antibodies after separation by electrophoresis.)
T1 sequence (P21554 whole entry): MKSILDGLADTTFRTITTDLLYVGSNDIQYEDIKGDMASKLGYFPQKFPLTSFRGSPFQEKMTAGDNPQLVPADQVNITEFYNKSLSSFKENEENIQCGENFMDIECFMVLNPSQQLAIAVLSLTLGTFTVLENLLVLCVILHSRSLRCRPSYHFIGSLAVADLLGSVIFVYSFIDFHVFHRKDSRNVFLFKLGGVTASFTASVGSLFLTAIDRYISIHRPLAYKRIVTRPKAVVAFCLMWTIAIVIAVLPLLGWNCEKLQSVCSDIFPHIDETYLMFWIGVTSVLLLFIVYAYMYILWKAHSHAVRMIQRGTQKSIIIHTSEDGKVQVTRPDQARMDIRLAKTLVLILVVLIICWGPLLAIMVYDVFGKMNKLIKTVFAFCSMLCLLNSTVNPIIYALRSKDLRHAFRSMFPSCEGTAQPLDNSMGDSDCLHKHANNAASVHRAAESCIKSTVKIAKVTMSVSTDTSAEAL

Test [2] has as its target T1, CB1 receptor. To be noted: [3H]CP55,940 as orthosteric ligand; given for comparison; cited from earlier work.
Test [3] has as its target T1, CB1 receptor. Kind of test: Radioligand binding assay with [3H]CP55,940. To be noted: for α: binding cooperativity factor: [3H]CP55,940 as orthosteric ligand, ND = no detectable modulation of [3H]CP55,940 binding using up to 32 μM. An outline of the steps:
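CB1 was transiently expressed in HEK293 cells by calcium phosphate transfection, and membranes were harvested 24 h later. […] Nonspecific binding was measured with 1 μM CP55,940. Read-out was GF/C filtration and scintillation counting. Run in duplicate, ≥3 experiments; KB and α fitted by nonlinear regression.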

The target of test [4] is T1, CB1 receptor. Kind of test: CP55,940-induced [35S]GTPγS binding assay, HEK293 cell membranes expressing CB1. Format: biochemical. To be noted: result in words. (In general: GTPγS is a poorly hydrolysed GTP analogue; its binding reports G protein activation.)

Turning to `CCCCCCC(C)(C)c1ccc([C@@H]2C[C@H](O)CC[C@H]2CCCO)c(O)c1` [CP55,940, 2-[(1R,2R,5R)-5-hydroxy-2-(3-hydroxypropyl)cyclohexyl]-5-(2-methyloctan-2-yl)phenol, reference compound], at CB1 receptor [1], the “pertussis toxin (PTX) sensitivity of induced ERK1/2 phosphorylation” value is recorded as “substantially attenuated by pertussis toxin (PTX)” and the “effect of β-arrestin 1 knockdown on induced ERK1/2 phosphorylation” value (“effect of β-arrestin 1 knockdown” below) is given as “not by β-arrestin knockdown”.
Consider `CCc1c(C(=O)NCCc2ccc(N3CCCCC3)cc2)[nH]c2ccc(Cl)cc12` [Compound 1, 5-Chloro-3-ethyl-N-(4-(piperidin-1-yl)phenethyl)-1H-indole-2-carboxamide], for which the “α: binding cooperativity factor” value at CB1 receptor [2] was 6.9.
With `CCCCCc1c(C(=O)NCCc2ccc(N3CCCCC3)cc2)[nH]c2ccc(Cl)cc12` [Compound 2, 5-chloro-3-pentyl-N-(4-(piperidin-1-yl)phenethyl)-1H-indole-2-carboxamide, reference compound], on CB1 receptor [1], the “modulator concentration at which ERK1/2 phosphorylation reached a plateau” value (“modulator concentration” for short) turned out to be 10 µM and the “effect of β-arrestin 1 knockdown” value was “substantial inhibition of ERK1/2 phosphorylation”. Besides, the “α: binding cooperativity factor” value at CB1 receptor [2] was 17.6.
Regarding `CCc1c(C(=O)NCCc2ccc(N(C)C)cc2)[nH]c2ccc(Cl)cc12` [Compound 4, 5-chloro-N-(4-(dimethylamino)phenethyl)-3-ethyl-1H-indole-2-carboxamide], the “α: binding cooperativity factor” value on CB1 receptor [2] is 19.7.
Turning to `CCCCCc1c(C(=O)NCCc2ccc(N(C)C)cc2)[nH]c2ccc(Cl)cc12` [Compound 5, 5-chloro-N-(4-(dimethylamino)phenethyl)-3-pentyl-1H-indole-2-carboxamide], on CB1 receptor [2], the “α: binding cooperativity factor” value was 16.5.
Turning to `CCCc1c(C(=O)NCCc2ccc(N3CCCCC3)cc2)[nH]c2ccc(Cl)cc12` [Compound 12a, 5-Chloro-N-(4-(piperidin-1-yl)phenethyl)-3-propyl-1H-indole-2-carboxamide], on CB1 receptor [3], the “α: binding cooperativity factor” value came to 26.7.
On to `CCCc1c(C(=O)NCCc2ccc(N(C)C)cc2)[nH]c2ccc(Cl)cc12` [Compound 12d, 5-Chloro-N-(4-(dimethylamino)phenethyl)-3-propyl-1H-indole-2-carboxamide], for which the “α: binding cooperativity factor” value on CB1 receptor [3] amounted to 24.5. The “effect on CP55,940-induced G-protein coupling activity (GTPγS binding)” value at CB1 receptor [4] was “concentration-dependent inhibition of agonist-induced GTPγS binding”. On CB1 receptor [1], the “modulator concentration” value was 5 µM and the “effect of β-arrestin 1 knockdown” value is given as “substantial inhibition of ERK1/2 phosphorylation”.
Consider `CCCCc1c(C(=O)NCCc2ccc(N(C)C)cc2)[nH]c2ccc(Cl)cc12` [Compound 12e, 3-Butyl-5-chloro-N-(4-(dimethylamino)phenethyl)-1H-indole-2-carboxamide], for which the “α: binding cooperativity factor” value at CB1 receptor [3] came out at 12.8.
Regarding `CCCCCCc1c(C(=O)NCCc2ccc(N(C)C)cc2)[nH]c2ccc(Cl)cc12` [Compound 12f, 5-Chloro-N-(4-(dimethylamino)phenethyl)-3-hexyl-1H-indole-2-carboxamide], the “α: binding cooperativity factor” value on CB1 receptor [3] is reported as 5.1. For the same compound, the “effect on CP55,940-induced G-protein coupling activity (GTPγS binding)” value on CB1 receptor [4] is listed as “concentration-dependent inhibition of agonist-induced GTPγS binding”. At CB1 receptor [1], the “pertussis toxin (PTX) sensitivity of induced ERK1/2 phosphorylation” value is on record as “PTX insensitive”, the “modulator concentration” value stood at 5 µM and the “effect of β-arrestin 1 knockdown” value was “substantial inhibition of ERK1/2 phosphorylation”.
Turning to `CCc1c(C(=O)NCCc2ccc(N(C)C)cc2)[nH]c2cc(Cl)ccc12` [Compound 21a, N-(4-(Dimethylamino)phenethyl)-3-ethyl-6-chloro-1H-indole-2-carboxamide], the “α: binding cooperativity factor” value on CB1 receptor [3] was 16.0.
Regarding `CCc1c(C(=O)NCCc2ccc(N(C)C)cc2)[nH]c2cc(F)ccc12` [Compound 21b, N-(4-(Dimethylamino)phenethyl)-3-ethyl-6-fluoro-1H-indole-2-carboxamide], the “α: binding cooperativity factor” value on CB1 receptor [3] worked out at 22.9.
Take `CCc1c(C(=O)NCCc2ccc(N(C)C)cc2)[nH]c2cc(OC)ccc12` [Compound 21c, N-(4-(Dimethylamino)phenethyl)-3-ethyl-6-methoxy-1H-indole-2-carboxamide]: the “α: binding cooperativity factor” value on CB1 receptor [3] turned out to be 6.2.
With `CCc1c(C(=O)NCCc2ccc(N(C)C)cc2)[nH]c2ccc(OC)cc12` [Compound 21d, N-(4-(Dimethylamino)phenethyl)-3-ethyl-5-methoxy-1H-indole-2-carboxamide], the “α: binding cooperativity factor” value on CB1 receptor [3] stood at 11.9.
On to `CCc1c(C(=O)NCCCc2ccc(N(C)C)cc2)[nH]c2ccc(Cl)cc12` [Compound 26, 5-Chloro-N-(3-(4-(dimethylamino)phenyl)propyl)-3-ethyl-1H-indole-2-carboxamide], for which, at CB1 receptor [3] (result in words), the “allosteric modulation of orthosteric agonist CP55,940 binding” value is reported as “loss of allosteric modulation”.
